Active and inactive are the calls of the source. The calls are words filed in the database; no cut-off is given here.
Assays:
[1] = target: T1, Parathyroid hormone/parathyroid hormone-related peptide receptor (Homo sapiens) (UniProt Q03431); test: Agonist activity at extracellular domain truncate human PTH1 receptor expressed in GD5 cells assessed as induction of cAMP after 12 to 20 mins by luciferase reporter gene assay; type: functional, cell-based
T1 sequence (whole entry): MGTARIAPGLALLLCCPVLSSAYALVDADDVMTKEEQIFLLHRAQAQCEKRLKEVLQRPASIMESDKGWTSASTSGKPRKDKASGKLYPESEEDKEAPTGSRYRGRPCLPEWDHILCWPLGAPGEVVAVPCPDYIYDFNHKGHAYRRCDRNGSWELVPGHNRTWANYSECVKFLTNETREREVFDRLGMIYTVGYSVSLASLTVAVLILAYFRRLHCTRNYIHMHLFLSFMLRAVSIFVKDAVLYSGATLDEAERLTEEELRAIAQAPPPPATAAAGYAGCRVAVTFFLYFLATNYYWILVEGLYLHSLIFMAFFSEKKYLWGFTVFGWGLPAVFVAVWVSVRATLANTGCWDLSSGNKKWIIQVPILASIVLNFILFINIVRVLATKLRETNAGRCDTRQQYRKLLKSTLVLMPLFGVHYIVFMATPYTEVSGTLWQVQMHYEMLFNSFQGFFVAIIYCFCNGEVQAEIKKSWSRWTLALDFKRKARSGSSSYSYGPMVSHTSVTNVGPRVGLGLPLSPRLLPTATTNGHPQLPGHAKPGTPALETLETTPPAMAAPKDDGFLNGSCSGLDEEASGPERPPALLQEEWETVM
Summary of the method: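 HEK293-derived lines stably expressing Glosensor cAMP reporter plus full-length human PTHR1 (GP2.3) or ECD-truncated PTHR1 (GD5). Confluent monolayers preincubated at room temperature in CO2-independent medium with 0.5 mM D-luciferin until baseline stable (30 min), then varied agonist concentrations added. Maximal luminescence (12−20 min) used for sigmoidal variable-slope fits.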

[2] = target: T1, Parathyroid hormone/parathyroid hormone-related peptide receptor (Homo sapiens); test: Agonist activity at human PTH1 receptor expressed in human GP2.3 cells assessed as induction of cAMP after 12 to 20 mins by luciferase reporter gene assay relative to PTH(1 to 34 residues)-NH2; type: functional, cell-based

| Activity [1] | fold change (FC) [2] | SMILES |
| --- | --- | --- |
| Active | 0.7 | CC[C@H](C)[C@H](NC(=O)[C@H](CCC(=O)O)NC(=O)[C@H](CO)NC(=O)[C@@H](NC(=O)C[C@@H](N)CO)C(C)C)C(=O)N[C@@H](CCC(N)=O)C(=O)N[C@@H](CC(C)C)C(=O)N[C@@H](CCSC)C(=O)N[C@@H](Cc1cnc[nH]1)C(=O)N[C@@H](CC(N)=O)C(=O)N[C@@H](CC(C)C)C(=O)NCC(=O)N[C@@H](CCCCN)C(=O)N[C@@H](Cc1cnc[nH]1)C(=O)N[C@@H](CC(C)C)C(=O)N[C@@H](CC(N)=O)C(=O)N[C@@H](CO)C(=O)N[C@@H](CCSC)C(=O)N[C@@H](CCC(=O)O)C(=O)N[C@@H](CCCNC(=N)N)C(=O)N[C@H](C(=O)N[C@@H](CCC(=O)O)C(=O)N[C@@H](Cc1c[nH]c2ccccc12)C(=O)N[C@@H](CC(C)C)C(=O)N[C@@H](CCCNC(=N)N)C(=O)N[C@@H](CCCCN)C(=O)N[C@@H](CCCCN)C(=O)N[C@@H](CC(C)C)C(=O)N[C@@H](CCC(N)=O)C(=O)N[C@@H](CC(=O)O)C(=O)N[C@H](C(=O)N[C@@H](Cc1cnc[nH]1)C(=O)N[C@@H](CC(N)=O)C(=O)N[C@@H](Cc1ccccc1)C(N)=O)C(C)C)C(C)C |
| Active | 28 | CC[C@H](C)[C@@H](CC(=O)N[C@@H](CCC(N)=O)C(=O)N[C@@H](CC(C)C)C(=O)N[C@@H](CCSC)C(=O)N[C@@H](Cc1cnc[nH]1)C(=O)N[C@@H](CC(N)=O)C(=O)N[C@@H](CC(C)C)C(=O)NCC(=O)N[C@@H](CCCCN)C(=O)N[C@@H](Cc1cnc[nH]1)C(=O)N[C@@H](CC(C)C)C(=O)N[C@@H](CC(N)=O)C(=O)N[C@@H](CO)C(=O)N[C@@H](CCSC)C(=O)N[C@@H](CCC(=O)O)C(=O)N[C@@H](CCCNC(=N)N)C(=O)N[C@H](C(=O)N[C@@H](CCC(=O)O)C(=O)N[C@@H](Cc1c[nH]c2ccccc12)C(=O)N[C@@H](CC(C)C)C(=O)N[C@@H](CCCNC(=N)N)C(=O)N[C@@H](CCCCN)C(=O)N[C@@H](CCCCN)C(=O)N[C@@H](CC(C)C)C(=O)N[C@@H](CCC(N)=O)C(=O)N[C@@H](CC(=O)O)C(=O)N[C@H](C(=O)N[C@@H](Cc1cnc[nH]1)C(=O)N[C@@H](CC(N)=O)C(=O)N[C@@H](Cc1ccccc1)C(N)=O)C(C)C)C(C)C)NC(=O)[C@H](CCC(=O)O)NC(=O)[C@H](CO)NC(=O)[C@@H](NC(=O)[C@@H](N)CO)C(C)C |
| Active | 205 | CC[C@H](C)[C@H](NC(=O)[C@H](CCC(=O)O)NC(=O)[C@H](CO)NC(=O)[C@@H](NC(=O)[C@@H](N)CO)C(C)C)C(=O)N[C@@H](CCC(N)=O)C(=O)N[C@@H](CC(C)C)C(=O)N[C@@H](CCSC)CC(=O)N[C@@H](Cc1cnc[nH]1)C(=O)N[C@@H](CC(N)=O)C(=O)N[C@@H](CC(C)C)C(=O)NCC(=O)N[C@@H](CCCCN)C(=O)N[C@@H](Cc1cnc[nH]1)C(=O)N[C@@H](CC(C)C)C(=O)N[C@@H](CC(N)=O)C(=O)N[C@@H](CO)C(=O)N[C@@H](CCSC)C(=O)N[C@@H](CCC(=O)O)C(=O)N[C@@H](CCCNC(=N)N)C(=O)N[C@H](C(=O)N[C@@H](CCC(=O)O)C(=O)N[C@@H](Cc1c[nH]c2ccccc12)C(=O)N[C@@H](CC(C)C)C(=O)N[C@@H](CCCNC(=N)N)C(=O)N[C@@H](CCCCN)C(=O)N[C@@H](CCCCN)C(=O)N[C@@H](CC(C)C)C(=O)N[C@@H](CCC(N)=O)C(=O)N[C@@H](CC(=O)O)C(=O)N[C@H](C(=O)N[C@@H](Cc1cnc[nH]1)C(=O)N[C@@H](CC(N)=O)C(=O)N[C@@H](Cc1ccccc1)C(N)=O)C(C)C)C(C)C |

From ChEMBL document CHEMBL4024754, “Development of Potent, Protease-Resistant Agonists of the Parathyroid Hormone Receptor with Broad β Residue Distribution” (J Med Chem, 2017)
